Series [1] concerns Pseudoalteromonas ulvae. In words: Anti-biofilm activity against Pseudoalteromonas ulvae TC14 assessed as inhibition of bacterial adhesion incubated for 15 hrs at 20 degC by Syto 61 dye based fluorescence assay. In kind it is functional, organism-based. Conditions: Pseudoalteromonas ulvae, TC14, 15 h. Summed up:
(§1)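 Biofilm formation (adhesion) of the marine strains was measured with the Syto 61 fluorophore, using a method adapted from Leroy et al. Compounds were first screened at 200 µM, and the value is % adhesion at that concentration. EC50 values were derived from the same assay.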

The test system of series [2] is Paracoccus sp. In words: Anti-biofilm activity against Paracoccus sp. 4M6 assessed as inhibition of bacterial adhesion incubated for 15 hrs at 20 degC by Syto 61 dye based fluorimetric assay. In kind it is functional, organism-based. Conditions: Paracoccus sp. (in: a-proteobacteria), 4M6, 15 h. Summed up: as §1
Series [3] has as its system Pseudoalteromonas lipolytica. In words: Anti-biofilm activity against Pseudoalteromonas lipolytica TC8 assessed as bacterial adhesion at 200 uM incubated for 15 hrs at 20 degC by Syto 61 dye based fluorimetric assay relative to control. The format is functional. Summed up: as §1
For series [4], the system named is Pseudoalteromonas lipolytica. Description: Anti-biofilm activity against Pseudoalteromonas lipolytica TC8 assessed as inhibition of bacterial adhesion incubated for 15 hrs at 20 degC by Syto 61 dye based fluorimetric assay. In kind it is functional, organism-based. The settings on record: Pseudoalteromonas lipolytica, TC8, 15 h. The procedure, abridged:
as §1

Series [5] concerns Pseudoalteromonas ulvae. Description: Anti-biofilm activity against Pseudoalteromonas ulvae TC14 assessed as bacterial adhesion at 200 uM incubated for 15 hrs at 20 degC by Syto 61 dye based fluorescence assay relative to control. The format is functional. Summed up: as §1
The subject of series [6] is Paracoccus sp. In words: Anti-biofilm activity against Paracoccus sp. 4M6 assessed as bacterial adhesion at 200 uM incubated for 15 hrs at 20 degC by Syto 61 dye based fluorimetric assay relative to control. In kind it is functional. Summed up: as §1
In series [7] the test system is Pseudoalteromonas ulvae. Description: Growth inhibition of Pseudoalteromonas ulvae TC14 at 100 uM measured every hr for 6 hrs by turbidimetric method. The settings on record: in vivo. In kind it is organism-based. Summed up:
(§2)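 Bacterial growth of TC14, TC8 and 4M6 was followed with test compounds at 100 µM. Ampicillin at 5 µM served as the reference antibiotic.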

The subject of series [8] is Pseudoalteromonas lipolytica. Description: Effect on cell viability of Pseudoalteromonas lipolytica TC8 at 100 uM measured after 6 hrs by resazurin dye based fluorescence assay. In kind it is organism-based. The procedure, abridged: (§3)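 Viability was scored with resazurin, following the same protocol as the Syto 61 antiadhesion assay. Compounds were tested at 5, 10, 20, 50, 100 and 200 µM on each strain, and the 5 and 100 µM points are the ones reported.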

Series [9] deals with Paracoccus sp. Description: Effect on cell viability of Paracoccus sp. 4M6 at 5 uM measured after 6 hrs by resazurin dye based fluorescence assay. The format is organism-based. Summed up: as §3
For series [10], the system named is Pseudoalteromonas ulvae. In words: Effect on cell viability of Pseudoalteromonas ulvae TC14 at 100 uM measured after 6 hrs by resazurin dye based fluorescence assay. In kind it is organism-based. The procedure, abridged:
as §3

Series [11] deals with Paracoccus sp. Description: Growth inhibition of Paracoccus sp. 4M6 at 100 uM measured every hr for 6 hrs by turbidimetric method. The format is organism-based. Conditions: in vivo. The procedure, abridged: as §2
Series [12] has as its system Pseudoalteromonas ulvae. In words: Effect on cell viability of Pseudoalteromonas ulvae TC14 at 5 uM measured after 6 hrs by resazurin dye based fluorescence assay. In kind it is organism-based. Summed up:
as §3

For series [13], the system named is Pseudoalteromonas lipolytica. In words: Effect on cell viability of Pseudoalteromonas lipolytica TC8 at 5 uM measured after 6 hrs by resazurin dye based fluorescence assay. The format is organism-based. Summed up:
as §3

Series [14] relates to Paracoccus sp. In words: Effect on cell viability of Paracoccus sp. 4M6 at 100 uM measured after 6 hrs by resazurin dye based fluorescence assay. The format is organism-based. The procedure, abridged: as §3
Series [15] concerns Pseudoalteromonas lipolytica. In words: Growth inhibition of Pseudoalteromonas lipolytica TC8 at 100 uM measured every hr for 6 hrs by turbidimetric method. In kind it is organism-based. The settings on record: in vivo. Summed up: as §2
Series [16] concerns Pseudoalteromonas ulvae. In words: Growth inhibition of Pseudoalteromonas ulvae TC14 at 5 uM measured every hr for 6 hrs by turbidimetric method. The format is organism-based. Conditions: in vivo. The procedure, abridged: as §2
Series [17] deals with Paracoccus sp. Description: Growth inhibition of Paracoccus sp. 4M6 at 5 uM measured every hr for 6 hrs by turbidimetric method. In kind it is organism-based. The settings on record: in vivo. The procedure, abridged: as §2
Series [18] has as its system Pseudoalteromonas lipolytica. In words: Growth inhibition of Pseudoalteromonas lipolytica TC8 at 5 uM measured every hr for 6 hrs by turbidimetric method. In kind it is organism-based. Conditions: in vivo. The procedure, abridged:
as §2

Regarding `CN(C)CCCOc1ccc(CCn2cc(CCCCc3cn(CCc4ccc(OCCCN(C)C)c(Br)c4)nn3)nn2)cc1Br`, the EC50 (with Pseudoalteromonas ulvae [1]; in the series with Paracoccus sp. [2]; in [4]) was more than 200 µM throughout. Besides, the Activity in [3] is recorded as 89.2%; in the series with Pseudoalteromonas ulvae [5], 66.5%; in the series on Paracoccus sp. [6], 80.7%.

With `COc1ccc(CCn2cc(-c3cccc(-c4cn(CCc5ccc(OC)c(Br)c5)nn4)c3)nn2)cc1Br`, the EC50 (in the series with Pseudoalteromonas ulvae [1]; in the series on Paracoccus sp. [2]; in series [4]) was more than 200 µM each time. Besides, the Activity in [3] is recorded as 101.1%; in the series on Pseudoalteromonas ulvae [5], 74.1%; in the series with Paracoccus sp. [6] it was 76.2%.

As to `Oc1ccc(CCn2cc(CCCc3cn(CCc4ccc(O)c(Br)c4)nn3)nn2)cc1Br`, the EC50 (in the series with Pseudoalteromonas ulvae [1]; with Paracoccus sp. [2]; in series [4]) was more than 200 µM each time. Also, the Activity turned out to be 63.5% in series [3], 53.1% in the series on Pseudoalteromonas ulvae [5] and 83.4% with Paracoccus sp. [6].

Regarding `CN(C)CCCOc1ccc(CCn2cc(-c3ccc(-c4cn(CCc5ccc(OCCCN(C)C)c(Br)c5)nn4)cc3)nn2)cc1Br`, the 50% effective concentration (EC50) with Pseudoalteromonas ulvae [1] came to 0.4 µM; in the series on Paracoccus sp. [2] it was 3.5 µM; in series [4], 15 µM. Besides, the “growth inhibition (GI)” value (in the series with Pseudoalteromonas ulvae [7]; in the series on Paracoccus sp. [11]; in series [15]) was “Toxic” in each case. Further, the Activity in series [3] is given as 5.3%; in series [8] it was “Toxic”; in the series on Paracoccus sp. [9], “Non-Toxic”; with Pseudoalteromonas ulvae [5], 0.6%; in the series on Pseudoalteromonas ulvae [10] it was “Toxic”; in the series on Paracoccus sp. [6], 5.1%. Moreover, the Activity entry in the series on Pseudoalteromonas ulvae [12] is “Non-Toxic”; in series [13], “Non-Toxic”; in the series on Paracoccus sp. [14], “Toxic”.

With `Oc1ccc(CCn2cc(CCCCCCc3cn(CCc4ccc(O)c(Br)c4)nn3)nn2)cc1Br`, the EC50 (in the series with Pseudoalteromonas ulvae [1]; with Paracoccus sp. [2]; in series [4]) was more than 200 µM each time. Besides, the values for the Activity (in series [3]; in the series with Pseudoalteromonas ulvae [5]; in the series on Paracoccus sp. [6]) were 75%, 61.7% and 78.1%, respectively.

As to `CN(C)CCOc1ccc(CCn2cc(-c3cccc(-c4cn(CCc5ccc(OCCN(C)C)c(Br)c5)nn4)c3)nn2)cc1Br`, the EC50 (in the series with Pseudoalteromonas ulvae [1]; in the series on Paracoccus sp. [2]; in [4]) was more than 200 µM each time. Also, the values for the Activity (in [3]; with Pseudoalteromonas ulvae [5]; with Paracoccus sp. [6]) were 65.1%, 62.2% and 66.9%, respectively.

On to `CN(C)CCCOc1ccc(CCn2cc(CCCCCCc3cn(CCc4ccc(OCCCN(C)C)c(Br)c4)nn3)nn2)cc1Br`, for which the concentration giving a half-maximal response (EC50) (in the series on Pseudoalteromonas ulvae [1]; with Paracoccus sp. [2]; in series [4]) was more than 200 µM each time. For the same compound, the Activity in [3] is listed as 72.3%; in the series on Pseudoalteromonas ulvae [5], 71%; in the series with Paracoccus sp. [6], 84.7%.

Regarding `COc1ccc(CCn2cc(COCc3cn(CCc4ccc(OC)c(Br)c4)nn3)nn2)cc1Br`, the 50% effective concentration (EC50) in the series on Paracoccus sp. [2] stood at 164 µM. Also, the figures for the Activity (in [3]; in the series on Pseudoalteromonas ulvae [5]; with Paracoccus sp. [6]) were 42.8%, 38.5% and 44.9%, respectively.

Turning to `COc1ccc(CCn2cc(CCCCCCc3cn(CCc4ccc(OC)c(Br)c4)nn3)nn2)cc1Br`, the EC50 (in the series on Pseudoalteromonas ulvae [1]; in the series with Paracoccus sp. [2]; in series [4]) was more than 200 µM each time. Moreover, the Activity in series [3] was determined as 78.3%; in the series with Pseudoalteromonas ulvae [5] it was 62.7%; in the series with Paracoccus sp. [6] it was 69.2%.

Consider `Oc1ccc(CCn2cc(-c3cccc(-c4cn(CCc5ccc(O)c(Br)c5)nn4)c3)nn2)cc1Br`, for which the half-maximal effective concentration (EC50) (with Pseudoalteromonas ulvae [1]; in the series on Paracoccus sp. [2]; in [4]) was more than 200 µM throughout. In addition, the Activity in series [3] is given as 66.5%; in the series on Pseudoalteromonas ulvae [5], 56.8%; in the series with Paracoccus sp. [6], 61.5%.

Turning to `CN(C)CCOc1ccc(CCn2cc(-c3ccc(-c4cn(CCc5ccc(OCCN(C)C)c(Br)c5)nn4)cc3)nn2)cc1Br`, the EC50 amounted to 0.9 µM with Pseudoalteromonas ulvae [1], 5.1 µM in the series with Paracoccus sp. [2] and 5.1 µM in [4]. In addition, the “growth inhibition (GI)” value (with Pseudoalteromonas ulvae [7]; in the series on Paracoccus sp. [11]; in series [15]) was “Toxic” throughout. For the same compound, the Activity in [3] is listed as 14.6%; in series [8], “Toxic”; with Paracoccus sp. [9], “Non-Toxic”; with Pseudoalteromonas ulvae [5] it was 0%; in the series on Pseudoalteromonas ulvae [10] it was “Toxic”; with Paracoccus sp. [6] it was 10.1%. The Activity result with Pseudoalteromonas ulvae [12] was “Non-Toxic”; in [13], “Non-Toxic”; with Paracoccus sp. [14], “Toxic”.

Take `CN(C)CCCOc1ccc(CCn2cc(-c3cccc(-c4cn(CCc5ccc(OCCCN(C)C)c(Br)c5)nn4)c3)nn2)cc1Br`: the concentration giving a half-maximal response (EC50) (with Pseudoalteromonas ulvae [1]; with Paracoccus sp. [2]; in series [4]) was more than 200 µM throughout. The Activity in series [3] was 71.6%; in the series on Pseudoalteromonas ulvae [5] it was 65.3%; with Paracoccus sp. [6], 78.1%.

For the compound `CC1(C)S[C@@H]2[C@H](NC(=O)[C@H](N)c3ccccc3)C(=O)N2[C@H]1C(=O)O` [AMPICILLIN], the Activity result (in the series on Paracoccus sp. [9]; in the series with Pseudoalteromonas ulvae [12]; in [13]) was “Toxic” in each case. Besides, the “growth inhibition (GI)” value (in the series on Pseudoalteromonas ulvae [16]; in the series with Paracoccus sp. [17]; in [18]) was “Toxic” in each case.

Values taken from ChEMBL document CHEMBL4330109, “Parallel synthesis of a bis-triazoles library as psammaplin A analogues: A new wave of antibiofilm compounds?” (Bioorg Med Chem Lett, 2019).
